Assay outcomes from PubChem BioAssay.
Hits are enriched below; roughly 9.4% of the tested compounds scored in any of these assays.
Beta cell apopt: blocks beta cell apoptosis; INS-1E cytokine-induced death, ATP luminescence, 48 h; percent of positive-control rescue, neutral wells zero; protection from apoptosis, % (no concentration beside the values); actives 0.8% (n = 300,000);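 active = Every replicate reaches about 75%, or at least half do and their mean reaches it too, limit read from the data; inconclusive = At least half of replicates reach the limit but their mean does not; inactive = Under half of replicates reach the limit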;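 also: 0% = cytokine-treated negative control wells and 100% = positive control rescue; higher means more ATP so stronger rescue from cytokine killing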
Mdm2 MdmX PPI: human Mdm2/MdmX binding inhibition. actives 3% (n = 330,000). SaOS-2 split-luciferase Mdm2/MdmX complementation, luminescence. AID 485346. O15151+Q00987. inhibition, % at 8 µM;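 active = inhibition of at least 50% at 8 µM in the primary screen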
Target sequence (O15151 whole entry, looked up): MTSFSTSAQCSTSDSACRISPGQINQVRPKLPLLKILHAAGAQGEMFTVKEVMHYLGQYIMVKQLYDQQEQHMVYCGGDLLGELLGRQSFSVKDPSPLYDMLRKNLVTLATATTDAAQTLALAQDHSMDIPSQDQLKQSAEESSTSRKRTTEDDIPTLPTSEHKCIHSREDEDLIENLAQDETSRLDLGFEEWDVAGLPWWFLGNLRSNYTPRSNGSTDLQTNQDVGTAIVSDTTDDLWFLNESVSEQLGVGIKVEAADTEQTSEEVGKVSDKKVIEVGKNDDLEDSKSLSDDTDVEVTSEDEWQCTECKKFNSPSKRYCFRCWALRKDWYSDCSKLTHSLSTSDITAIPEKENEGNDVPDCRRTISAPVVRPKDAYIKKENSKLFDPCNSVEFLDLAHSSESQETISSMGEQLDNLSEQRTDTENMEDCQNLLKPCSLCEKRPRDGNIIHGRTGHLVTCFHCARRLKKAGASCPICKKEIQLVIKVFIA
Target sequence (Q00987 whole entry, looked up): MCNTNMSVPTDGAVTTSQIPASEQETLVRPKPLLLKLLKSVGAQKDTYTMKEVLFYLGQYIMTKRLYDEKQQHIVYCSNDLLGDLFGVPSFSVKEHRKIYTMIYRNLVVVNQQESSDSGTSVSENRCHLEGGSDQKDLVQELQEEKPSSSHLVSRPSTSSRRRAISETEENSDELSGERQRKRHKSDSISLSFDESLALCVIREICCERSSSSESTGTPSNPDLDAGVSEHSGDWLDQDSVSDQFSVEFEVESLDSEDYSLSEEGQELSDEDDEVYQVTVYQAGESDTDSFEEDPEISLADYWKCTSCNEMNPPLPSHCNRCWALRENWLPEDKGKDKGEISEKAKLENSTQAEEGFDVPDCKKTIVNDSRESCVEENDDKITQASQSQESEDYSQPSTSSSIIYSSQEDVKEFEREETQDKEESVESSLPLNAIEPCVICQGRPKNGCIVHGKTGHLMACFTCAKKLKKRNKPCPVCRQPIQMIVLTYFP
T cruzi inh: blocks replication of Trypanosoma cruzi | T. cruzi beta-gal in NIH3T3, luminescence, 90 h | inhibition, % (no concentration beside the values) | actives 1.4% (n = 300,000) | AID 1885;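 active = mean inhibition across valid replicates above about 55%, limit read from the data; inconclusive = mean below that limit but half or more replicates reach it; inactive = mean below it, under half of replicates reach it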;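 also: signal also drops with host cell toxicity which is not excluded here; 0% = plate median of DMSO wells and 100% = zero luminescence signal; higher percent means less beta-gal luminescence so fewer parasites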
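System: NIH/3T3 fibroblasts plus reporter T. cruzi. Medium: DMEM plus 2% FBS. Probe or stimulus: 5000 reporter trypomastigotes per well. Compound: single 50 nL compound addition per well in DMSO. Incubation: co-culture of at least 90 h after 3 h attachment. Detection: GalScreen β-gal luminescence, detergent lysis, 60 min. Evaluation: parasite load inhibition, %.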
SKKanGAS inh: blocks kanamycin growth of S. pyogenes SKKanGAS strain; BacTiter-Glo, 6 h; inhibition, % at 7.5 µM; actives 1.3% (n = 300,000);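 active = mean replicate score, as percent of positive control median, at least 50; inconclusive = mean below 50 but one replicate at or above 50; inactive = mean and every replicate below 50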;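 also: strain carries kanamycin resistance gene driven by streptokinase promoter and grows in 40 µg/ml kanamycin; loss of luminescence reflects streptokinase promoter inhibition or plain growth inhibition; 0% = median of DMSO wells and 100% = positive control at its reference dose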
CSC inhib: cancer stem cell inhibition; cancer stem cell-like cells viability, luminescence; inhibition, % at 7.5 µM; actives 1.1% (n = 300,000); AID 2717; in the data active = inhibition above about 75%; inconclusive = no clear call, values can overlap the other calls; tested in HMLE shEcad cells
L major viab: reduces viability of Leishmania major promastigotes | actives 9% (n = 200,000) | inhibition, % at 10 µM | resazurin fluorescence viability | AID 1063; in the data active = inhibition above about 50%;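 also: promastigotes grown with compound for 44 hours at 28 °C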
Mdm2-MdmX conf: human Mdm2/MdmX binding inhibition, confirmed; actives 55% (n = 10,000); luminescent assay; shares compounds with Mdm2 MdmX PPI; inhibition, % at 8 µM; in the data active = inhibition above about 40%
FLuc counter: inhibits full-length luciferase, flagging false Mdm2/MdmX hits; SaOS-2 full-length luciferase counterscreen, luminescence; shares compounds with Mdm2 MdmX PPI; inhibition, % at 8 µM; actives 77% (n = 6,200);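 active = mean inhibition at 8 µM reaching about 37%, which flags the compound as non-specific, limit read from the data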;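 also: p53-null SaOS-2 cells with luciferase driven by a doxycycline-inducible promoter; compound on cells about two nights before reading with doxycycline added after day one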
* hit, by the source's call; ? = inconclusive; . = no result given.

SMILES	Beta cell apopt	Mdm2 MdmX PPI	T cruzi inh	SKKanGAS inh	CSC inhib	L major viab	Mdm2-MdmX conf	others
CC(C)Cn1c(SCC(=O)N2CCc3ccccc3C2)nc(O)cc1=O	-5	16	.	.	0	.	.
COc1ccccc1-c1sc2ccccc2c1-c1ccc(OCCN2CCCCC2)cc1	.	67*	.	.	.	.	44*	FLuc counter=55*
O=C1c2ccccc2C(=O)N1Cc1cnc(N2CCN(c3ccccc3)CC2)s1	6	24	1	10	33	-7	.
O=C1NC[C@H](c2ccccc2)OC(=O)[C@@H](Cc2ccc(F)cc2)C/C=C\C[C@H]1CC(=O)N(CCO)Cc1ccccc1	8	85*	.	.	41	.	79*	FLuc counter=51*
COc1cc(NC(=O)c2n[nH]c(=O)c3ccccc23)cc(OC)c1	1	8	-20	-3	-1	.	.
CCOC(=O)c1cc(=O)c2ccc(OCC(=O)Nc3ccccc3)cc2o1	1	6	-23	-6	12	.	.
COCCn1c(C)cc(O)c(C(=O)Nc2cccc(Cl)c2)c1=O	-9	65*	-2	5	-2	.	52*	FLuc counter=42*
Cn1cc(/C=C2\SC(=S)N(N3CCOCC3)C2=O)c2ccccc21	-6	50*	-22	-4	-8	.	6
CCOc1ccc(/C=C/C(O)=C2/C(=O)N(C)C3(C)CC2c2ccccc2O3)cc1OC (centres undefined)	0	67*	35	0	78*	65*	69*	FLuc counter=41*
CN(C)C(=O)c1cc(C(=O)c2c(F)cccc2F)c[nH]1	.	-15	-19	-5	.	.	.
CCCCn1c(-c2ccc(C(C)(C)C)cc2)nc2cc3[nH]c(=O)c(C(C)C)nc3cc21	-1	64*	14	40	10	.	26
O=C(O)CC(CC(=O)Nc1ccc(-n2ccc(C(F)(F)F)n2)cc1)c1ccccc1 (centres undefined)	-11	11	-8	19	-8	.	.
Cc1nn(C)cc1S(=O)(=O)N1CCN(c2cccc(Cl)c2)CC1	-19	6	-6	2	0	.	.
CC/C(=C(/CC)c1ccc(O)cc1)c1ccc(O)cc1	-11	54*	-5	-8	68	19	48*	FLuc counter=53*
COc1ccccc1N(CC(O)CN1C(C)CCCC1C)S(=O)(=O)c1ccccc1 (centres undefined)	-3	22	2	0	-6	.	.
CC(C)OC(=O)CC1C(=O)NCCN1C(=S)NC(=O)c1ccc(F)cc1 (centres undefined)	-1	3	-17	-17	0	-3	.
Cc1nnc(SCC(=O)N(C)C2CCCCC2)s1	-2	5	-18	3	-8	-5	.
O=C(NCC1CCCO1)c1cc2c([nH]c3ccccc32)c(-c2cccc(Cl)c2)n1 (centres undefined)	62	87*	50	50*	44	.	46*	FLuc counter=60*
CC(SC1=NCCS1)C(=O)Nc1nnc(-c2ccc(Br)cc2)s1 (centres undefined)	-5	52*	14	15	56	24	19
OCCC1CN(CC#Cc2ccccc2)CCN1C1CCCC1 (centres undefined)	-7	-2	4	0	-3	23	.
O=C(CSc1ccccn1)Nc1cccc(S(=O)(=O)N2CCCC2)c1	0	-19	.	.	2	.	.
CCc1nc2c(cnn2-c2ccc(Cl)cc2)c(=O)n1-c1ccc2c(c1)OCCO2	0	56*	24	38	57	20	22
CCOc1ccc(NC(=O)C2CCCN(c3nc(C)cc(C)n3)C2)cc1 (centres undefined)	0	22	2	-1	.	.	.
Cc1ccc(/C=C2\SC(=S)N(CCCC(=O)Nc3ccc(O)cc3)C2=O)cc1	-1	93*	35	-4	34	.	89*	FLuc counter=47*
Cc1cccc(C(=O)N2CCN(Cc3nc4sc5c(c4c(=O)[nH]3)CCCC5)CC2)c1	0	-14	16	5	.	.	.
SMILES	Beta cell apopt	Mdm2 MdmX PPI	T cruzi inh	SKKanGAS inh	CSC inhib	L major viab	Mdm2-MdmX conf	others
Cc1cccc2cc(C(c3nnnn3C(C)(C)C)N(Cc3ccco3)CC3CCCO3)c(=O)[nH]c12 (centres undefined)	-6	7	3	7	-8	17	.
CCCCC(=O)NC(c1ccc(Cl)cc1Cl)c1ccc2cccnc2c1O (centres undefined)	85*	77*	64*	92*	109*	.	87*	FLuc counter=51*
O=C(CSc1nnnn1-c1ccccc1)Nc1ncc(Cc2cccc(Cl)c2Cl)s1	1	56*	6	-8	6	0	16
COC(=O)N1C(=O)[C@@](c2ccc(OC)cc2)(C(C)C)N1C(=O)OC	-8	51*	0	1	10	.	28
O=[N+]([O-])c1cc(C(F)(F)F)ccc1-n1nnc2ccccc21	-10	64*	-13	2	9	-1	10
O=C1c2ccccc2NC(c2ccc(Cl)cc2Cl)N1O (centres undefined)	3	65*	-23	2	.	70*	46*	FLuc counter=31
CCC(C)NC(=O)CSc1nc2n[nH]c(C)c2c(=N)n1-c1ccc(OC)cc1 (centres undefined)	16	26	-19	-1	-7	4	.
CCOC(=O)Cc1nnc(NC(=O)CSc2ncc(-c3ccccc3)nn2)s1	-4	-22	-11	0	-13	1	.
CCN(CC)CCNC(=O)c1ccc(NC(=O)c2ccc(Cl)c(S(=O)(=O)N3CCCCCC3)c2)cc1	12	94*	5	-7	9	.	37
CCCCNC(=S)NC(C)(C)CO	-5	-19	-20	5	7	-9	.
Cc1ccc(S(=O)(=O)NC(=O)COc2cc(C)ccc2C(C)C)cc1	-4	0	1	5	-3	.	.
OCCC1CN(C2CSCCSC2)CCN1Cc1ccccc1 (centres undefined)	-3	-5	2	1	0	-1	.
Cc1c(CCC(C)C)c(=O)n2c([nH]c3ccccc32)c1C#N	53	73*	-1	20	38	99*	53*	FLuc counter=45*
COc1cc(Cl)c(C)cc1NCC(=O)Nc1cccc(S(=O)(=O)N2CCCC2)c1	-2	51*	.	.	.	.	14
O=C(O)CCn1c(-c2ccccn2)nc2ccccc21	.	-13	-5	0	-13	.	.
COc1ccc(C)cc1NC(=O)CSc1nc2ccccc2nc1N1CC(C)OC(C)C1 (centres undefined)	8	46	4	26	15	.	.
COc1cc(/C=C/c2ccc3cccc(O)c3n2)cc(OC)c1OC	33	84*	45	96*	44	.	76*	FLuc counter=27
COC(=O)c1cc(=O)n(Cc2ccco2)c(=Nc2ccc(F)c(Cl)c2)s1	14	100*	50	2	94*	100*	35	FLuc counter=65*
